One block for each compound: values may come before it. The source made the active and inactive calls. The calls are words filed in the database; no cut-off is given here.
Assays:
[1] = Inhibition of recombinant human 3-MST expressed in Escherichia coli assessed as inhibition of H2S generation using 3-MP as substrate preincubated with enzyme for 1 hr followed by incubation with substrate for 1 hr by AzMC probe based fluorescence analysis
In short: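 Same 3-MST/3-MP/AzMC assay, 1 h preincubation then 1 h kinetic read, at 3, 10, 30, 100 and 300 μM (final DMSO 0.3%). Run for compounds inhibiting at least 60% at 100 μM. Three experiments in triplicate. IC50 from nonlinear fit of data taken between min 20 and 40 of the 60 min read.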

[2] = Inhibition of GYY4137-induced H2S release assessed as H2S-induced fluorescence signal at 300 uM measured after 2 hrs by AzMC probe based fluorescence analysis; assay type: functional; set-up: scale not given: the % may be the effect or the level left
In short: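 H2S scavenging/interference check in 50 mM Tris-HCl pH 8: compound at 300 μM with 100 μM AzMC and 5 mM GYY4137 as nonenzymatic H2S donor. Fluorescence read kinetically for 2 h at 37 °C (ex 365/em 450 nm). Signal loss above 20% flagged as potential scavenger/interferer.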

[3] = molecular target: Cystathionine gamma-lyase (Homo sapiens) (UniProt P32929); experiment: Inhibition of human full length CSE using L-cysteine as substrate at 30 to 300 uM preincubated with enzyme for 1 hr followed by substrate and PLP addition for 2 hrs by AzMC probe based fluorescence analysis; details: dose 30-300 µM, time 3.0 hrs
Cystathionine gamma-lyase (Homo sapiens), sequence (P32929 whole entry): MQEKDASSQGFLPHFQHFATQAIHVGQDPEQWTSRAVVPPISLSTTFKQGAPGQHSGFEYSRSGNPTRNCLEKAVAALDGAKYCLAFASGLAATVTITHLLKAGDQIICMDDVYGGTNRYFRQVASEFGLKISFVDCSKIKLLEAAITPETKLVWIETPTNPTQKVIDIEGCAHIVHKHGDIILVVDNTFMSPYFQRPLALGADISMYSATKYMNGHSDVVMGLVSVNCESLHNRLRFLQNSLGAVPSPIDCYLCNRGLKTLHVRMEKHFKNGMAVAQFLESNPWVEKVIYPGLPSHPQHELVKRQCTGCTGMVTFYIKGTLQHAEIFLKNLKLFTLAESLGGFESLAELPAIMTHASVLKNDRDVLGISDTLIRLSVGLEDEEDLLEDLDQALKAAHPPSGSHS
In short: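 Human full-length CSE, 2 μg/well, preincubated 1 h with compound at 30 or 300 μM. Then added 5 μM PLP and 2 mM L-cysteine. AzMC fluorescence read kinetically for 2 h at 37 °C. Substrate background subtracted; percent of control, at least three replicates.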

Mus musculus = experiment: Antitumor activity against mouse MC38 cells xenografed in C57BL/6 mouse assessed as euthanasia rate at 20 mg/kg, ip administered daily for 2 weeks and measured on day 32 (reference value: 75%); assay type: functional, MC-38; details: time 32 day
CT26 [4] = experiment: Antiproliferative activity against mouse CT26 cells assessed as inhibition of cell proliferation measured after 48 hrs by IncuCyte live-cell imaging assay; assay type: functional, cell-based; details: CT26, 48 h
MC-38 [5] = experiment: Antiproliferative activity against mouse MC38 cells assessed as inhibition of cell proliferation measured after 48 hrs by IncuCyte live-cell imaging assay; assay type: functional, cell-based; details: MC-38, 48 h
CT26 [6] = experiment: Antiproliferative activity against mouse CT26 cells assessed as inhibition of cell proliferation measured after 24 hrs by MTT assay; assay type: functional, cell-based; details: CT26, 24 h
MC-38 [7] = experiment: Antiproliferative activity against mouse MC38 cells assessed as inhibition of cell proliferation measured after 24 hrs by MTT assay; assay type: functional, cell-based; details: MC-38, 24 h
MC-38 [8] = experiment: Antitumor activity against mouse MC38 cells xenografed in C57BL/6 mouse assessed as reduction in tumor growth at 20 mg/kg, ip administered daily for 2 weeks by caliper analysis; assay type: functional, organism-based
CT26 [9] = experiment: Inhibition of 3-MST in mouse CT26 cells assessed as inhibition of H2S generation at 300 uM incubated for 4 hrs by AzMC probe based fluorescence analysis; assay type: cell-based
In short: (§1)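 Cells seeded at 60,000/well in 8-well chambers and allowed to adhere overnight. Exposed to 300 μM compound for 4 h, then supernatant replaced with 1 mM AzMC in HBSS plus glucose for 1 h. Fluorescence imaged by microscopy; mean pixel intensity expressed as percent of control.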

MC38 = experiment: Inhibition of 3-MST in mouse MC38 cells assessed as inhibition of H2S generation at 300 uM incubated for 4 hrs by AzMC probe based fluorescence analysis; assay type: cell-based; in short: as §1
Homo sapiens = organism: Homo sapiens; experiment: Inhibition of recombinant human 3-MST expressed in Escherichia coli assessed as inhibition of H2S generation using 3-MP as substrate at 100 uM preincubated with enzyme for 1 hr followed by incubation with substrate for 1 hr by AzMC probe based fluorescence analysis; details: time 2.0 hrs
In short: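 Human recombinant 3-MST, 3 μg/well, in 50 mM Tris-HCl pH 8 preincubated 1 h at 37 °C with compound at 100 μM (from 100 mM DMSO stock). Then 2 mM 3-MP (no extra sulfur acceptor) and 10 μM AzMC added. Fluorescence read kinetically 1 h at 37 °C, ex 365/em 450 nm. Percent inhibition, mean of three replicates.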

MC-38 [10] = experiment: Antiproliferative activity against mouse MC38 cells assessed as inhibition of cell proliferation upto 300 uM measured after 24 hrs by MTT assay; assay type: functional, cell-based; details: dose microM <=300, time 24.0 hrs
In short: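 CT26 or MC38 cells in high-glucose DMEM with 10% FBS and penicillin/streptomycin, 37 °C, 5% CO2. Seeded at 10,000 cells/well and treated after 1 h adherence at 3, 10, 30, 100 and 300 μM (final DMSO 0.5%). After 24 h, medium replaced by 2 mg/mL MTT in PBS for 3 h. Formazan dissolved in DMSO, absorbance read at 590 nm minus 690 nm. Expressed as percent of control; three experiments in triplicate.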

[11] = molecular target: T1, Cystathionine beta-synthase (Homo sapiens) (UniProt P35520); experiment: Inhibition of human full length CBS using L-cysteine and L-homocysteine as substrate at 30 to 300 uM preincubated with enzyme for 1 hr followed by substrate, PLP and SAM addition for 2 hrs by AzMC probe based fluorescence analysis; details: dose 30-300 µM, time 3.0 hrs
T1 sequence (whole entry): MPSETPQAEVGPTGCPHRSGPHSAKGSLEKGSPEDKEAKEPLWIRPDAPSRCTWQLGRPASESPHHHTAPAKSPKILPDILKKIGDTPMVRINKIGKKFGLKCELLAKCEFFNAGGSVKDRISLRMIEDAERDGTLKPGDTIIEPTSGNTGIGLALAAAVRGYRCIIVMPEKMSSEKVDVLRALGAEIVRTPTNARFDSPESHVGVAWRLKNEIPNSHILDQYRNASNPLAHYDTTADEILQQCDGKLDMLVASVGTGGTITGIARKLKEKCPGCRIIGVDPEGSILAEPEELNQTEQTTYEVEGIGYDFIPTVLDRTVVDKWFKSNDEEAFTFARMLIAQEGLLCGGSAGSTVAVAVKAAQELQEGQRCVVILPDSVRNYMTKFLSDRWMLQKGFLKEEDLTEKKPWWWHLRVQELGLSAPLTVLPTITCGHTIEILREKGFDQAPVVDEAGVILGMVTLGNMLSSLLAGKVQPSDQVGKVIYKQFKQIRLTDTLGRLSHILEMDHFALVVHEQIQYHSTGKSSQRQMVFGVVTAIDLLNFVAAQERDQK
In short: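 Human full-length CBS, 0.5 μg/well, preincubated 1 h with compound at 30 or 300 μM. Then added 5 μM PLP, 2 mM L-cysteine, 2 mM L-homocysteine and 500 μM SAM. AzMC fluorescence read kinetically for 2 h at 37 °C. Substrate background subtracted; percent of control, at least three replicates.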

IC50 [1]: 12.1 µM
SMILES: O=C(CSc1nccc(=O)[nH]1)c1cc(Cl)c(O)c(Cl)c1
Activity [2]: < 80%

IC50 [1]: 16.1 µM
inhibition [3]: Active
SMILES: Cc1cc(=O)[nH]c(SCC(=O)c2ccc3ncccc3c2)n1

IC50 (CT26 [4]): 207 µM
IC50 (CT26 [6]): 243 µM
IC50 [1]: 15.6 µM
inhibition (Homo sapiens): 68%
SMILES: Cc1cc(=O)[nH]c(SCC(=O)c2cccc3ccccc23)n1
Activity (Mus musculus): 67%
IC50 (MC-38 [5]): 101 µM
IC50 (MC-38 [7]): 221 µM
Activity (MC-38 [8]): inactive
inhibition (CT26 [9]): Active
inhibition (MC38): Active

IC50 [1]: 12.9 µM
inhibition [3]: Active
SMILES: O=C(CSc1nccc(=O)[nH]1)c1ccc(O)cc1

IC50 [1]: 10.8 µM
SMILES: Cc1cc(O)nc(SCC(=O)c2ccc(O)cc2)n1
Activity [2]: < 80%

IC50 [1]: 18.9 µM
SMILES: O=C(CSc1nccc(=O)[nH]1)c1ccc(O)c(O)c1
Activity [2]: < 80%

IC50 (CT26 [4]): > 1000 µM
IC50 (CT26 [6]): 475 µM
IC50 [1]: 14.4 µM
inhibition [11]: inactive
inhibition [3]: inactive
SMILES: CC(=O)Nc1ccc(C(=O)CSc2nccc(O)n2)cc1
IC50 (MC-38 [5]): > 1000 µM
IC50 (MC-38 [7]): > 1000 µM
inhibition (CT26 [9]): Active
Activity (MC-38 [10]): inactive
inhibition (MC38): Active

IC50 [1]: 14.2 µM
SMILES: O=C(CSc1nccc(=O)[nH]1)c1ccc(O)c(I)c1
Activity [2]: < 80%

IC50 [1]: 15.5 µM
SMILES: O=C(CSc1nccc(=O)[nH]1)c1ccc2ncccc2c1
Activity [2]: < 80%

IC50 [1]: 34.1 µM
SMILES: O=C(CSc1nccc(=O)[nH]1)c1cc(O)cc(O)c1
Activity [2]: < 80%

IC50 [1]: 21.6 µM
SMILES: O=C(CSc1nccc(=O)[nH]1)c1ccc(O)c(F)c1
Activity [2]: < 80%

IC50 (CT26 [4]): 352 µM
IC50 (CT26 [6]): 356 µM
IC50 [1]: 7.3 µM
inhibition [11]: inactive
inhibition [3]: inactive
SMILES: O=C(CSc1nccc(=O)[nH]1)c1cccc2ccccc12
Activity (Mus musculus): 33%
IC50 (MC-38 [5]): 191 µM
IC50 (MC-38 [7]): 366 µM
Activity (MC-38 [8]): Active
inhibition (CT26 [9]): Active
inhibition (MC38): Active

IC50 (CT26 [4]): 150 µM
IC50 (CT26 [6]): 200 µM
IC50 [1]: 28.2 µM
inhibition [11]: inactive
inhibition [3]: inactive
SMILES: O=C(CSc1nccc(=O)[nH]1)c1ccc2ccccc2c1
IC50 (MC-38 [5]): 152 µM
IC50 (MC-38 [7]): 340 µM
inhibition (CT26 [9]): Active
inhibition (MC38): Active

IC50 (CT26 [4]): 520 µM
IC50 (CT26 [6]): 502 µM
IC50 [1]: 19.5 µM
inhibition [11]: inactive
inhibition [3]: inactive
SMILES: Cc1cc(=O)[nH]c(SCC(=O)c2ccc3c(c2)OCO3)n1
IC50 (MC-38 [5]): 777 µM
IC50 (MC-38 [7]): 367 µM
inhibition (CT26 [9]): Active
Activity (MC-38 [10]): inactive
inhibition (MC38): Active

IC50 [1]: 16.9 µM
SMILES: Cc1cc(=O)[nH]c(SCC(=O)c2ccc(O)c(I)c2)n1
Activity [2]: < 80%

IC50 [1]: 25.3 µM
SMILES: Cc1cc(=O)[nH]c(SCC(=O)c2ccc(O)c(Cl)c2)n1
Activity [2]: < 80%

IC50 [1]: 35.9 µM
SMILES: Cc1cc(=O)[nH]c(SCC(=O)c2ccc(F)c3ccccc23)n1

IC50 [1]: 15.6 µM
SMILES: Cc1cc(O)nc(SCC(=O)c2ccc(O)c(O)c2)n1
Activity [2]: < 80%

IC50 [1]: 28 µM
SMILES: Cc1cc(=O)[nH]c(SCC(=O)c2ccc(O)c(F)c2)n1
Activity [2]: < 80%

IC50 [1]: 18.8 µM
SMILES: O=C(CSc1nccc(=O)[nH]1)c1ccc(O)c(Cl)c1
Activity [2]: < 80%

IC50 [1]: 31.8 µM
SMILES: O=C(CSc1nccc(=O)[nH]1)c1ccc(F)c2ccccc12

IC50 [1]: 3.3 µM
SMILES: Cc1cc(=O)[nH]c(SCC(=O)c2ccc(O)c3ccccc23)n1
Activity [2]: < 80%

IC50 (CT26 [4]): > 1000 µM
IC50 (CT26 [6]): > 1000 µM
IC50 [1]: 9.9 µM
inhibition [11]: inactive
inhibition [3]: inactive
SMILES: CC(=O)Nc1ccc(C(=O)CSc2nc(C)cc(O)n2)cc1
IC50 (MC-38 [5]): > 1000 µM
IC50 (MC-38 [7]): > 1000 µM
inhibition (CT26 [9]): Active
Activity (MC-38 [10]): inactive
inhibition (MC38): Active

IC50 [1]: 21.3 µM
SMILES: Cc1cc(=O)[nH]c(SCC(=O)c2ccc(O)c(C(N)=O)c2)n1
Activity [2]: < 80%

IC50 (CT26 [4]): > 1000 µM
IC50 (CT26 [6]): > 1000 µM
IC50 [1]: 23.6 µM
inhibition [11]: inactive
inhibition [3]: inactive
SMILES: Cc1cc(=O)[nH]c(SCC(=O)c2cc(O)cc(O)c2)n1
IC50 (MC-38 [5]): > 1000 µM
IC50 (MC-38 [7]): > 1000 µM
inhibition (CT26 [9]): Active
Activity (MC-38 [10]): inactive
inhibition (MC38): Active

IC50 [1]: 6.6 µM
SMILES: Nc1c(Cl)cc(C(=O)CSc2nccc(=O)[nH]2)cc1Cl
Activity [2]: < 80%

IC50 [1]: 20.2 µM
SMILES: NC(=O)c1cc(C(=O)CSc2nccc(=O)[nH]2)ccc1O
Activity [2]: < 80%

IC50 [1]: 13.4 µM
SMILES: Cc1cc(=O)[nH]c(SCC(=O)c2cc(Cl)c(O)c(Cl)c2)n1
Activity [2]: < 80%

IC50 [1]: 22.6 µM
SMILES: Cc1cc(=O)[nH]c(SCC(=O)c2ccc3ccccc3c2)n1
